Data set [1] in a line: Stability of compound at pH 7.4. The following applies: buffer. The class given is physicochemical.
Data set [2] can be described thus: Stability of compound at pH 6. The following applies: buffer. It is filed as physicochemical.
The subject of a further data set is NCI-H460. In words: Cytotoxicity against human H460 cells assessed as cell viability after 3 days by sulforhodamine B assay. The class given is functional, cell-based. The following applies: NCI-H460, 72 h. Summed up:
(§1)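 Monolayer cultures were grown in RPMI-1640 or DMEM with 10% heat-inactivated fetal calf serum and penicillin/streptomycin, at 37°C and 5% CO2. Cells were exposed for 3 days to compound from 10−4.5 M (31.6 μM) down to 10−8 M (10 nM), with 1% DMSO as the control. Viability was read by sulforhodamine B. IC50 was the dose halving surviving cells versus control, run in quadruplicate and repeated at least three times.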

A short description of data set [3]: Stability of compound at pH 2. It is filed as physicochemical. As to conditions: buffer.
The nature of data set [4]: Cytotoxicity against human T29 cells assessed as cell viability after 3 days by sulforhodamine B assay. The class given is cell-based. As to conditions: T29, 72 h. In short, it runs like this: as §1
Data set [5] in a line: Stability of compound at pH 4. It is filed as physicochemical. The following applies: buffer.
Data set [6] is described as follows: Cytotoxicity against mutant K-ras-transformed human T29Kt1 cells assessed as cell viability after 3 days by sulforhodamine B assay. The class given is functional, cell-based. As to conditions: T29Kt1, 72 h. Summed up:
as §1

A short description of data set [7]: Stability of compound at pH 9. The class given is physicochemical. As to conditions: buffer.

Consider `OCc1cn(Cc2ccc(Br)cc2)c2ccccc12`, for which the Stability entry in data set [1] is recorded as “Stable”; in data set [2], “Stable”; in data set [3] it was “Unstable”; in data set [5] it was “Stable”; in data set [7], “Stable”. Also, the IC50 in the data set with NCI-H460 is 0.031 µM; in data set [4], more than 31.6 µM; in data set [6], 0.39 µM.
`COC(=O)CNCc1cn(Cc2ccc(Cl)cc2)c2ccccc12`: the IC50 is 0.1 µM in the data set on NCI-H460, 31.6 µM in data set [4] and 5.01 µM in data set [6].
With `O=CC1C(=O)N(Cc2ccc(Cl)cc2)c2cc(Cl)ccc21` (stereo unspecified), the Stability entry in data set [1] and in data set [3] was “Stable” throughout. Moreover, the IC50 was 18.2 µM in the data set with NCI-H460, 18.6 µM in data set [4] and 18.2 µM in data set [6].
With `O=Cc1cn(Cc2ccc(Br)c(Br)c2)c2ccccc12`, the Stability result in data set [1] and in data set [3] was “Stable” each time. Further, the IC50 is 0.063 µM in the data set with NCI-H460, more than 31.6 µM in data set [4] and 0.63 µM in data set [6].
For `O=Cc1cn(Cc2ccc(Cl)cc2)c2ccccc12`, the Stability entry in data set [1] and in data set [3] was “Stable” in each case. For the same molecule, the IC50 was 0.25 µM in the data set on NCI-H460, more than 31.6 µM in data set [4] and 2.51 µM in data set [6].
For the molecule `O=C(NC1CCCCC1)OCc1cn(Cc2ccc(Cl)cc2)c2ccccc12`, the IC50 was 0.02 µM in the data set on NCI-H460, more than 31.6 µM in data set [4] and 0.2 µM in data set [6].
The matching figures for `CC(O)c1cn(Cc2ccc(Cl)cc2)c2ccccc12` (stereo unspecified): 25.1 µM, more than 31.5 µM and 19.9 µM.
As to `O=Cc1cn(Cc2ccc(Cl)cc2)c2cc(F)ccc12`, the Stability entry in data set [1] and in data set [3] was “Stable” each time. In addition, the results for the IC50 (in the data set with NCI-H460; in data set [4]; in data set [6]) were 0.12 µM, more than 31.6 µM and 9.19 µM, respectively.
`O=C(O)c1cn(Cc2ccccc2)c2ccccc12`: the IC50 (in the data set on NCI-H460; in data set [4]; in data set [6]) was more than 31.6 µM throughout.
On to `O=Cc1cn(Cc2cccc(F)c2)c2ccccc12`, for which the Stability entry in data set [1] and in data set [3] was “Stable” each time. For the same molecule, the IC50 is 0.031 µM in the data set on NCI-H460, more than 31.6 µM in data set [4] and 2.63 µM in data set [6].
For `CC(=O)c1cn(Cc2ccccc2Cl)c2ccccc12`, the IC50 (in the data set on NCI-H460; in data set [4]; in data set [6]) was more than 31.6 µM throughout.
Consider `O=Cc1cn(Cc2ccc(Br)cc2)c2ccccc12`, for which the Stability entry in data set [1] and in data set [3] was “Stable” in each case. The IC50 with NCI-H460 was 0.031 µM; in data set [4] it was more than 31.6 µM; in data set [6], 0.25 µM.
For `O=Cc1cn(Cc2cccc(Cl)c2)c2ccc(F)cc12`, the Stability entry in data set [1] and in data set [3] was “Stable” throughout. Also, the IC50 is 0.37 µM in the data set on NCI-H460, more than 31.6 µM in data set [4] and 1.5 µM in data set [6].
As for `O=C(O)c1cn(Cc2ccc(Cl)cc2)c2ccccc12`, the IC50 (in the data set with NCI-H460; in data set [4]; in data set [6]) was more than 31.6 µM each time.
Turning to `Cc1ccc(Cn2cc(C=O)c3ccccc32)cc1`, the Stability result in data set [1] and in data set [3] was “Stable” throughout. The IC50 in the data set on NCI-H460 is 0.063 µM; in data set [4], more than 31.6 µM; in data set [6], 3.98 µM.
For `CC(=O)c1cn(Cc2cccc(Cl)c2)c2ccccc12`, the IC50 (with NCI-H460; in data set [4]; in data set [6]) was more than 31.6 µM throughout.
Regarding `Cc1cn(Cc2ccc(Cl)cc2)c2ccccc12`, the IC50 (with NCI-H460; in data set [4]; in data set [6]) was more than 31.6 µM throughout.
With `O=Cc1cn(Cc2cccc(Br)c2)c2ccccc12`, the Stability entry in data set [1] and in data set [3] was “Stable” each time. Also, the IC50 was 0.039 µM in the data set with NCI-H460, more than 31.6 µM in data set [4] and 1.58 µM in data set [6].
In the case of `COC(=O)c1cn(Cc2ccc(Br)cc2)c2ccccc12`, the results for the IC50 (in the data set with NCI-H460; in data set [4]; in data set [6]) were 5 µM, 5 µM and 6.3 µM, respectively.
For the molecule `CC(=O)c1cn(Cc2ccc(Cl)cc2)c2ccccc12`, the IC50 (with NCI-H460; in data set [4]; in data set [6]) was more than 31.6 µM each time.
As to `O=Cc1cn(Cc2ccc(Cl)cc2Cl)c2ccccc12`, the Stability result in data set [1] and in data set [3] was “Stable” throughout. Further, the IC50 in the data set with NCI-H460 was 0.1 µM; in data set [4], more than 31.6 µM; in data set [6], 1.58 µM.
Take `N#Cc1cn(Cc2cccc(Cl)c2)c2ccccc12`: the IC50 (in the data set with NCI-H460; in data set [4]; in data set [6]) was more than 31.6 µM each time.
Consider `CC(C)Cn1cc(C=O)c2ccccc21`, for which the Stability result in data set [1] and in data set [3] was “Stable” throughout. Besides, the IC50 is 1.99 µM with NCI-H460, more than 31.6 µM in data set [4] and more than 31.6 µM in data set [6].
Take `O=Cc1cn(Cc2ccc([N+](=O)[O-])cc2)c2ccccc12`: the Stability entry in data set [1] and in data set [3] was “Stable” in each case. Moreover, the IC50 in the data set on NCI-H460 is 0.5 µM; in data set [4], more than 31.6 µM; in data set [6], 10 µM.
`CC(=O)OCc1cn(Cc2ccc(Cl)cc2)c2ccccc12`: the IC50 in the data set with NCI-H460 is 0.039 µM; in data set [4], more than 31.6 µM; in data set [6] it was 0.063 µM.
Take `O=Cc1cn(Cc2ccc(Cl)cc2)c2cc(Br)ccc12`: the Stability result in data set [1] and in data set [3] was “Stable” throughout. In addition, the IC50 in the data set with NCI-H460 was determined as 0.09 µM; in data set [4], 21 µM; in data set [6], 32 µM.
For `O=Cc1cn(CCCOc2ccc(Cl)cc2)c2ccccc12`, the Stability result in data set [1] and in data set [3] was “Stable” in each case. The IC50 in the data set on NCI-H460 is 0.045 µM; in data set [4], more than 31.6 µM; in data set [6], 4.89 µM.
On to `O=Cc1cn(Cc2cccc([N+](=O)[O-])c2)c2ccccc12`, for which the Stability entry in data set [1] and in data set [3] was “Stable” each time. Further, the IC50 in the data set on NCI-H460 is 0.039 µM; in data set [4], more than 31.6 µM; in data set [6], 0.5 µM.
As for `O=Cc1cn(Cc2cccc(Cl)c2)c2ccccc12`, the Stability entry in data set [1] and in data set [3] was “Stable” each time. Moreover, the IC50 with NCI-H460 is 0.037 µM; in data set [4], more than 31.6 µM; in data set [6], 0.37 µM.
Take `c1ccc(Cn2ccc3ccccc32)cc1`: the IC50 (with NCI-H460; in data set [4]; in data set [6]) was more than 31.6 µM in each case.
For `O=Cc1cn(Cc2ccccc2F)c2ccccc12`, the Stability entry in data set [1] and in data set [3] was “Stable” in each case. Further, the IC50 in the data set on NCI-H460 is 0.1 µM; in data set [4], more than 31.6 µM; in data set [6], 0.31 µM.
For the molecule `O=Cc1cn(Cc2ccc(Cl)cc2)c2ccc(F)cc12`, the Stability result in data set [1] and in data set [3] was “Stable” in each case. Also, the IC50 in the data set with NCI-H460 was 0.29 µM; in data set [4] it was more than 31.6 µM; in data set [6], 9.09 µM.
With `OCCCc1cn(Cc2ccccc2)c2ccccc12`, the IC50 (with NCI-H460; in data set [4]; in data set [6]) was more than 31.6 µM each time.
As for `O=Cc1cn(Cc2cccc(C(F)(F)F)c2)c2ccccc12`, the Stability entry in data set [1] and in data set [3] was “Stable” in each case. Also, the IC50 was 0.14 µM in the data set on NCI-H460, more than 31.6 µM in data set [4] and 1.78 µM in data set [6].
Take `Brc1cccc(Cn2cc(Cc3cn(Cc4cccc(Br)c4)c4ccccc34)c3ccccc32)c1`: the IC50 (in the data set with NCI-H460; in data set [4]; in data set [6]) was more than 31.6 µM in each case.
For `CC(=O)c1cn(Cc2ccccc2)c2ccccc12`, the results for the IC50 (in the data set on NCI-H460; in data set [4]; in data set [6]) were 10 µM, more than 31.6 µM and more than 31.6 µM, respectively.
With `COC(=O)c1cn(Cc2ccc(Cl)cc2)c2ccccc12`, the results for the IC50 (with NCI-H460; in data set [4]; in data set [6]) were 31.6 µM, 17.7 µM and 25.1 µM, respectively.
As for `OCc1cc2cc(F)ccc2n1Cc1ccc(Cl)cc1`, the IC50 was 11.5 µM in the data set with NCI-H460, 17.4 µM in data set [4] and 15.1 µM in data set [6].
As for `O=Cc1cn(Cc2ccc(C(F)(F)F)cc2)c2ccccc12`, the Stability entry in data set [1] and in data set [3] was “Stable” throughout. For the same molecule, the IC50 in the data set with NCI-H460 was 1.58 µM; in data set [4] it was more than 31.6 µM; in data set [6], more than 31.6 µM.
Turning to `OCCc1cn(Cc2ccc(Cl)cc2)c2ccccc12`, the IC50 (in the data set with NCI-H460; in data set [4]; in data set [6]) was more than 31.6 µM each time.
On to `Clc1cccc(Cn2cc(Cc3cn(Cc4cccc(Cl)c4)c4ccccc34)c3ccccc32)c1`, for which the IC50 (in the data set with NCI-H460; in data set [4]; in data set [6]) was more than 31.6 µM throughout.
Regarding `COCc1cn(Cc2ccc(Cl)cc2)c2ccccc12`, the figures for the IC50 (in the data set with NCI-H460; in data set [4]; in data set [6]) were 1.99 µM, more than 31.6 µM and 7.94 µM, respectively.
For the molecule `Cc1cccc(Cn2cc(C=O)c3ccccc32)c1`, the Stability entry in data set [1] and in data set [3] was “Stable” in each case. Further, the IC50 is 0.039 µM with NCI-H460, more than 31.6 µM in data set [4] and 6.3 µM in data set [6].
On to `O=Cc1cn(Cc2ccccc2)c2ccccc12`, for which the Stability result in data set [1] and in data set [3] was “Stable” in each case. The IC50 with NCI-H460 is 0.045 µM; in data set [4], more than 31.6 µM; in data set [6] it was 5 µM.
For the molecule `O=Cc1cn(Cc2ccc(Cl)cc2)c2ccc(Cl)cc12`, the Stability result in data set [1] and in data set [3] was “Stable” each time. Besides, the values for the IC50 (in the data set on NCI-H460; in data set [4]; in data set [6]) were 0.4 µM, more than 31.6 µM and 10 µM, respectively.

A word on the IC50: it is the concentration at which inhibition is half-maximal.

Source of the values: ChEMBL document CHEMBL1772965, “Analogues and derivatives of oncrasin-1, a novel inhibitor of the C-terminal domain of RNA polymerase II and their antitumor activities” (J Med Chem, 2011).
